# Compound activity (PubChem)
# Shown are actives, neighbours in structure and some others; about 4.7% of the full set was active somewhere.
# RGS4 block = human RGS4 inhibition. P49798. HEK293 M3R/RGS4 inducible, Fluo-4 calcium flux; active compounds read high; triggered by carbachol at its EC20. B-score at 10 µM. actives 0.45% (n = 310,000). AID 463165;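 active means B-score, a plate-corrected calcium signal, over three deviations above library mean, with baseline fluorescence within five deviations of library mean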;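 further: RGS4 expression induced by doxycycline in cells with stable M3 receptor; B-score is computed from the integrated fluorescence ratio over baseline after carbachol; higher B-score means a larger calcium signal and so more RGS4 inhibition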
# Target sequence (P49798 whole entry, looked up): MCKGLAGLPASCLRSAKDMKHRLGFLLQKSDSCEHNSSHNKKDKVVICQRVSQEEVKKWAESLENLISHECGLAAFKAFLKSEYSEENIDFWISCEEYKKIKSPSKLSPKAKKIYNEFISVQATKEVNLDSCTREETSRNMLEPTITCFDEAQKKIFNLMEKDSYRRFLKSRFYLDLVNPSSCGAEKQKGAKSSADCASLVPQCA
# KCC2 mod = modulators of human KCC2 chloride dependent transport. Q9H2X9. KCC2 cells, thallium flux FluoZin-2 fluorescence. B-score of Tl+ flux slope (higher = more flux/activation; lower = inhibition) at 10 µM. actives 2.2% (n = 190,000);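 active means thallium flux slope and its plate-corrected score both differing from the plate sample mean at a set confidence after two filtering rounds, in either direction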;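 further: slope of fluorescence scaled to starting intensity during 10 to 20 s after thallium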
# RGS4 pot = potentiators or activators of RGS4; B-score at 10 µM; HEK293 M3R/inducible RGS4, carbachol calcium flux Fluo4; active compounds read low; actives 0.92% (n = 310,000);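 active means B-score of the integrated calcium signal more than 4 SD below the library mean, with starting fluorescence not abnormally high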;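 further: negative B-score means reduced calcium response which marks RGS4 activation or potentiation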
#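 Also added: carbachol at ECmax as muscarinic agonist stimulus; Assay system: HEK293 cells with stable M3R and inducible RGS4; Timing: overnight RGS4 induction, 30 min dye load 37 °C, 20 min compound RT; Measured by: Fluo4-AM (2 µM) calcium-flux fluorescence, kinetic read.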
# MrgX1 ag = activates human MrgX1 receptor signaling; MrgX1-HEK293 cells, Fluo-4 calcium fluorescence, agonist mode; active compounds read high; actives 0.44% (n = 310,000); Q96LB2; B-score at 10 µM;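 active means calcium response B-score plate-corrected fluorescence ratio at least 3 library SD, with starting fluorescence B-score inside 5 SD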
# Target sequence (Q96LB2 whole entry, looked up): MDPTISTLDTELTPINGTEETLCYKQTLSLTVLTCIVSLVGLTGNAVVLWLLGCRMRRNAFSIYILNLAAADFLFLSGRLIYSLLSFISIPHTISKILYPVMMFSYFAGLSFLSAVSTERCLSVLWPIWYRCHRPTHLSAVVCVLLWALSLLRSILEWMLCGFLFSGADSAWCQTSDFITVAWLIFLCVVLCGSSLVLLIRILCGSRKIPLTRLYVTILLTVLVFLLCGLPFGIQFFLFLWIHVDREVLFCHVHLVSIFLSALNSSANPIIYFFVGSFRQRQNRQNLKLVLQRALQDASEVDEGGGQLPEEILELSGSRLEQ
#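 System – MrgX1-expressing HEK293 cells · Incubation – cells plated overnight, dye loaded 0.5 h 37 °C, 0.5 h room temperature · Technique – kinetic Fluo-4 NW fluorescence of intracellular calcium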
# MrgX1 PAM = allosterically activates human MrgX1 receptor signaling; Q96LB2; MrgX1-HEK293, Fluo-4 calcium flux, FDSS; active compounds read high; B-score at 10 µM; actives 0.63% (n = 310,000);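 active means plate-corrected calcium response at least 3 library SD above typical, normal starting fluorescence, not activating the receptor alone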;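 further: compound read alongside a low EC10 to EC30 dose of BAM8-22 agonist; peak minus trough fluorescence over baseline measured at the second addition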
# MrgX1 antagonist = antagonists of human MrgX1 receptor; Q96LB2; MRGX1-HEK293 calcium flux, Fluo-4, BAM8-22 antagonism; active compounds read low; B-score at 10 µM; actives 1.3% (n = 310,000); AID 588676;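 active means calcium-response B-score plate-corrected more than 3 library SD below zero, starting fluorescence within 5 deviations, no agonist response on first addition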;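 further: peak minus trough fluorescence over baseline after final BAM8-22 challenge near maximal dose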
# RGS4 block valid = validation of RGS4 inhibitors; shares compounds with RGS4 block; HEK293 M3R/RGS4, carbachol calcium Fluo-4 fluorescence; carbachol added at its EC20; 0 = buffer wells, 100 = carbachol control; calcium response, % at 10 µM; actives 65% (n = 1,700); AID 492999;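 active means duplicate-averaged calcium response above the buffer-only control mean plus 5 SD of those controls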;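 further: integrated fluorescence ratio F max minus min over baseline F0; higher response in RGS4-induced cells means RGS4 inhibition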
# RGS4 uninduced = counter-screen for RGS4 inhibitors: effect in non-induced cells; shares compounds with RGS4 block; HEK293 M3R non-induced, carbachol calcium Fluo-4; submaximal (EC20) carbachol stimulus; buffer wells 0%, carbachol control wells 100%; activity (percent), % at 10 µM; actives 20% (n = 1,900); call rule not given here;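 further: RGS4 induction absent so cells express M3R without RGS4; higher means more calcium signal and flags a non-specific hit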
# RGS4 inh ctr2 = second RGS4 inhibitor counter-screen in uninduced cells lacking carbachol; calcium response (agonist-mode artifact), % at 10 µM; actives 22% (n = 1,900); HEK293 M3R/RGS4 non-induced, Fluo-4 calcium, no carbachol; normalised: buffer wells 0%, carbachol wells 100%; shares compounds with RGS4 block;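 active means duplicate-averaged calcium rise in uninduced cells above buffer wells' mean plus 5 SD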
# A number is an active result; - = inactive; . = no result shown.
SMILES,RGS4 block,KCC2 mod,RGS4 pot,MrgX1 ag,MrgX1 PAM,MrgX1 antagonist,RGS4 block valid,RGS4 uninduced,RGS4 inh ctr2
COc1ccccc1-c1nnc2n1N=C(c1ccc(O)c(O)c1)CS2,-,.,-,-,-,-,.,-,-
COc1ccc(C(=O)CCN2CCN(c3ccccc3OC)CC2)cc1,-,-,-,-,-,-,.,.,.
COC(=O)c1ccccc1C(=O)N(Cc1cccnc1)CC1CCCN(C2CCCCC2)C1 (centres undefined),-,.,-,-,-,-,.,.,.
CCOC(=O)C1CCN(C(c2cc3c(C)ccc(C)c3[nH]c2=O)c2nnnn2C2CCCCC2)CC1 (centres undefined),-,.,-,-,-,-,-,-,-
O=C(CN(Cc1ccccc1)S(=O)(=O)c1ccccc1)N/N=C/c1ccc2c(c1)OCO2,-,-,-,-,-,-,.,-,-
COc1cc(S(=O)(=O)NCc2ccc3c(c2)OCO3)ccc1F,-,.,-,-,-,-,.,.,.
O=C1Nc2ccc(Br)cc2C1Cc1ccccc1F (centres undefined),5.8,.,-,-,-,-,13%,-,-
COc1cc(/C=C2\S/C(=N/S(=O)(=O)Cc3ccccc3)NC2=O)c([N+](=O)[O-])cc1OC,-,-,-,-,-,-,-,-,-
N#CC1=C(N)Oc2c(O)cc3ccccc3c2C1c1ccsc1 (centres undefined),14,-,-,-,-,-,40%,33%,-
CCOc1ccc(C(=O)CC(Sc2ccc(C)cc2)C(=O)O)cc1 (centres undefined),-,-,-,-,-,-,-,-,-
CCOC(=O)[C@H]1[C@H]2COc3cc(OC)ccc3[C@@H]2N2C(=O)N(c3cccc(Cl)c3)C(=O)[C@@]12C,-,.,-,-,-,-,-,-,-
CCOC(=O)c1c(C)[nH]c(C(=O)CN2C(=O)NC(C)(c3ccc(C)cc3)C2=O)c1C (centres undefined),-,.,-,-,-,-,-,-,7.5%
COc1ccc(/C=C/C(=O)c2ccc([N+](=O)[O-])o2)cc1OC,-,.,-,-,-,-,.,-,-
Nc1c(S(=O)(=O)c2cccs2)c2nc3ccccc3nc2n1Cc1ccc2c(c1)OCO2,6.9,-,-,-,-,-,9.5%,-,-
COc1ccc(OCCSc2nnc(Cc3cccc4ccccc34)n2N)cc1,-,-,-,-,-,-,.,-,-
O=c1[nH][nH]c(-c2ccccc2O)c1C(C[N+](=O)[O-])c1ccc(Cl)cc1Cl (centres undefined),6.2,-,-,-,-,-,-,-,-
CC(=O)OCCSc1c(-c2ccccc2)c2cc(Cl)ccc2[nH]c1=O,4.77,-,-,-,-,-,13.5%,-,-
COc1cccc(-c2nc(C=O)cs2)c1,5,-,-,-,-,-,5.0%,-,-
NC(=O)c1cc2c(s1)-c1cc(Cl)ccc1SC2,5.86,-,-,-,-,-,18.0%,-,-
CCOc1ccc(NCc2nnc(SCc3ccc(Cl)cc3)n2-c2ccccc2)cc1,-,-,-,-,-,-,.,-,-
Cc1ccc(NCC(=O)N/N=C/c2cc3ccccc3nc2Cl)cc1,8,.,-,-,-,-,9.5%,-,-
COc1ccc(Br)cc1CNC(=O)C1CCN(c2nnc(N3CCCC3=O)s2)CC1,-,.,-,-,-,-,.,.,.
CCOc1ccccc1NC(=O)c1cccc(NC(=O)CC(c2ccccc2)c2ccccc2)c1,10.6,-,-,-,-,-,29.5%,36.5%,15.5%
Cc1ccc(-n2nc3c(=O)n(CC(=O)NCc4ccccc4)nc(C)c3c2C)cc1,-,.,-,-,-,-,-,-,-
COc1cc(Cl)ccc1NC(=S)N(CCN1CCOCC1)C1CCN(C(C)=O)CC1,-,-,-,-,-,-,.,.,.
SMILES,RGS4 block,KCC2 mod,RGS4 pot,MrgX1 ag,MrgX1 PAM,MrgX1 antagonist,RGS4 block valid,RGS4 uninduced,RGS4 inh ctr2
COc1ccc(C=C(C(C)=O)C(C)=O)cc1OC,18,-,-,-,-,-,28%,44%,-
NNc1nc2c(F)cccc2s1,-,-,-,-,-,-,.,.,.
CC1CCCC(C)N1C(=O)CSc1nnc(-c2c[nH]c3ccccc23)o1 (centres undefined),-,.,-,-,-,-,.,.,.
O=C(CSC1=NS(=O)(=O)c2ccccc21)Nc1ccccc1,9.38,-,-,-,-,-,25.0%,-,-
CC(=O)c1c(C)oc2c1cc(NS(=O)(=O)c1ccc(C(=O)O)cc1)c1ccccc12,-,.,-,-,-,-,.,-,-
Cc1cc(C)c(C(=O)COC(=O)Cn2c(C)csc2=O)cc1C,-,.,-,-,-,-,.,.,.
c1csc(C2Nc3cccc4cccc(c34)N2)c1,6.1,-,-,-,-,-,-,-,-
O=C(O)c1ccc2c(=O)n3c(nc2c1)/C(=C/c1ccc(Cl)cc1Cl)CC3,19,.,-,-,-,-,24%,-,-
O=C(CCc1nc(-c2ccccc2Cl)no1)NC1CCCCC1,-,.,-,-,-,-,.,.,.
Cc1cc(/C=C(\C#N)c2nc3ccccc3[nH]2)c(C)n1C,-,-,-,-,-,-,.,.,.
CCOC(=O)c1sc(N2C(=O)C(O)=C(C(=O)c3ccco3)C2c2cccc([N+](=O)[O-])c2)nc1C (centres undefined),-,.,-,-,-,-,-,-,-
N#CCCN(Cc1ccccc1)C(=S)NC(=O)c1ccccc1,-,.,-,-,-,-,.,.,.
CC(OC(=O)CN(C)S(=O)(=O)c1ccc(Cl)cc1)C(=O)Nc1ccc(N2CCOCC2)cc1 (centres undefined),-,-,-,.,.,.,.,.,.
